The target in experiment [1] is Macrophage colony-stimulating factor 1 receptor (Homo sapiens) (UniProt P07333). Kind of experiment: Competitive binding affinity to CSF1R (unknown origin) at 10 uM in presence of ATP relative to control. The essentials:
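In vitro ATP-site competition binding assay across a diverse panel of 128 kinases, with each compound tested at a single concentration. Kinase binding is expressed relative to control.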

Experiment [2] addresses T1, Serine/threonine-protein kinase 17B (Homo sapiens) (UniProt O94768).
T1 sequence (whole entry): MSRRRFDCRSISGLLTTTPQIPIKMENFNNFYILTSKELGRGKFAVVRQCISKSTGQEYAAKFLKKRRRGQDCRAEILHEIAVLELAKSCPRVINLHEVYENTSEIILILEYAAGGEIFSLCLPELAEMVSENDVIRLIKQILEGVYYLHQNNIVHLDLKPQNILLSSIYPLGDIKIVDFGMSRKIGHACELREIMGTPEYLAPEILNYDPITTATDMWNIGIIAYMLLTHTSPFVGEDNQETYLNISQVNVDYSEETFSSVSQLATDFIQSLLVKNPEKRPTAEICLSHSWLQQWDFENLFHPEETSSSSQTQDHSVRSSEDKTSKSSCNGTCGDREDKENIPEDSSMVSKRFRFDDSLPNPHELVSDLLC
Put plainly: Competitive binding affinity to STK17B (unknown origin) at 10 uM in presence of ATP relative to control.

In experiment [3] the target is Epithelial discoidin domain-containing receptor 1 (Homo sapiens) (UniProt Q08345). Kind of experiment: Competitive binding affinity to DDR1 (unknown origin) at 10 uM in presence of ATP relative to control.
Chain of Epithelial discoidin domain-containing receptor 1 (Homo sapiens) (Q08345 whole entry, the tested form may be a part): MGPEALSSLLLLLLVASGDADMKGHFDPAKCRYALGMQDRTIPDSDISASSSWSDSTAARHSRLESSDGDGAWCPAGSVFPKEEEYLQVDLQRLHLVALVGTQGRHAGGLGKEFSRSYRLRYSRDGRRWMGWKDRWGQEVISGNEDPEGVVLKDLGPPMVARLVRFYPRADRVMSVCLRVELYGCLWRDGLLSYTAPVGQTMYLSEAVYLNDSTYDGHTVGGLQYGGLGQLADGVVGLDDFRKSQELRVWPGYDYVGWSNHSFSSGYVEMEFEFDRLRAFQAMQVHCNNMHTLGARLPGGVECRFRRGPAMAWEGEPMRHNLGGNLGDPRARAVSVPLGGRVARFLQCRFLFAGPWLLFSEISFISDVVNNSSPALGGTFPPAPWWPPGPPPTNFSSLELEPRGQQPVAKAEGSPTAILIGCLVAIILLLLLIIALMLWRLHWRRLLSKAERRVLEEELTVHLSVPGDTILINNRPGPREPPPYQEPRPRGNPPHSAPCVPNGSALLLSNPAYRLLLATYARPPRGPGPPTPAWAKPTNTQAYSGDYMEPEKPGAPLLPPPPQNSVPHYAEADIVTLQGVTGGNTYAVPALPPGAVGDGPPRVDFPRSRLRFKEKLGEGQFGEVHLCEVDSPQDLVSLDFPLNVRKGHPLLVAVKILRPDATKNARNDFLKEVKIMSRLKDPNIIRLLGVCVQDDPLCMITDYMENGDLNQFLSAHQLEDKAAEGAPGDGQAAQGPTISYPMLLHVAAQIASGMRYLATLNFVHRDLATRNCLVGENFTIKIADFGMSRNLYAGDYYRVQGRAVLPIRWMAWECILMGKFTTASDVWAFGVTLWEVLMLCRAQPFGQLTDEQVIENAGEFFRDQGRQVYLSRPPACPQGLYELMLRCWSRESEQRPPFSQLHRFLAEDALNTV
Experiment [4] deals with T2, Serine/threonine-protein kinase DCLK1 (Homo sapiens) (UniProt O15075).
T2 sequence (whole entry): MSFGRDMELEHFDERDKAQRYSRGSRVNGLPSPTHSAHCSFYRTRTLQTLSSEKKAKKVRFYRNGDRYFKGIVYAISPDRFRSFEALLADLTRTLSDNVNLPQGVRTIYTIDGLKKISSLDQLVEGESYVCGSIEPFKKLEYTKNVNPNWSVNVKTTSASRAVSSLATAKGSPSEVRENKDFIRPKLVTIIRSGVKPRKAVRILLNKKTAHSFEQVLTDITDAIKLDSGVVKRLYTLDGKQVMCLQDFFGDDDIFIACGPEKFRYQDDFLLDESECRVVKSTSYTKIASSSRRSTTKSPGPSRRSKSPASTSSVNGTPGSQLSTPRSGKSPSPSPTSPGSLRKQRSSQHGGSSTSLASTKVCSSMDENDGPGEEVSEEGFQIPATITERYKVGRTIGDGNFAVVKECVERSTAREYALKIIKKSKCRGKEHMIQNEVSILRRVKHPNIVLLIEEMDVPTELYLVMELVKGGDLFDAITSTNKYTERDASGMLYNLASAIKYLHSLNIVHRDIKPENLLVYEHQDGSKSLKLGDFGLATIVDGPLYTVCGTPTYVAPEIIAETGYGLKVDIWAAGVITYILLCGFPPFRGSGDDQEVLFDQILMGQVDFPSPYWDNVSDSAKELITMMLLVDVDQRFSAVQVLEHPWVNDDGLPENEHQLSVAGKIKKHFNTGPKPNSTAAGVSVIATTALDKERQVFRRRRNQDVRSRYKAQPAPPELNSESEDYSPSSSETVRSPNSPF
Put plainly: Competitive binding affinity to DCAMKL1 (unknown origin) at 10 uM in presence of ATP relative to control.

In experiment [5] the target is T3, Serine/threonine-protein kinase RIO3 (Homo sapiens) (UniProt O14730).
T3 sequence (whole entry): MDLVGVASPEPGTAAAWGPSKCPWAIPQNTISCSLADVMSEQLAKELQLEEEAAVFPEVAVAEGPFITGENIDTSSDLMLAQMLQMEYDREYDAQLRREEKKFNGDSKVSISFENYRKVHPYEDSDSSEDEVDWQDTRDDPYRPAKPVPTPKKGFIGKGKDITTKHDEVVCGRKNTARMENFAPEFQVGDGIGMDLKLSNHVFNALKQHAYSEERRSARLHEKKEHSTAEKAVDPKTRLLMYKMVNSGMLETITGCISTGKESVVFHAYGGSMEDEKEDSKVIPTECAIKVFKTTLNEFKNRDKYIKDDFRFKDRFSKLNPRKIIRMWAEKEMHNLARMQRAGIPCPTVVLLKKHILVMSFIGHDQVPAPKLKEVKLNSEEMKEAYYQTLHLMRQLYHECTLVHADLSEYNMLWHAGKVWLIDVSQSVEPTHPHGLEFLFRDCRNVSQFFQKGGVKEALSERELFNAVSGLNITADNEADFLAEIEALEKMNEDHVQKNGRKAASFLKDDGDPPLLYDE
Kind of experiment: Competitive binding affinity to RIOK3 (unknown origin) at 10 uM in presence of ATP relative to control.

The target in experiment [6] is T4, Protein kinase C epsilon type (Homo sapiens) (UniProt Q02156).
T4 sequence (whole entry): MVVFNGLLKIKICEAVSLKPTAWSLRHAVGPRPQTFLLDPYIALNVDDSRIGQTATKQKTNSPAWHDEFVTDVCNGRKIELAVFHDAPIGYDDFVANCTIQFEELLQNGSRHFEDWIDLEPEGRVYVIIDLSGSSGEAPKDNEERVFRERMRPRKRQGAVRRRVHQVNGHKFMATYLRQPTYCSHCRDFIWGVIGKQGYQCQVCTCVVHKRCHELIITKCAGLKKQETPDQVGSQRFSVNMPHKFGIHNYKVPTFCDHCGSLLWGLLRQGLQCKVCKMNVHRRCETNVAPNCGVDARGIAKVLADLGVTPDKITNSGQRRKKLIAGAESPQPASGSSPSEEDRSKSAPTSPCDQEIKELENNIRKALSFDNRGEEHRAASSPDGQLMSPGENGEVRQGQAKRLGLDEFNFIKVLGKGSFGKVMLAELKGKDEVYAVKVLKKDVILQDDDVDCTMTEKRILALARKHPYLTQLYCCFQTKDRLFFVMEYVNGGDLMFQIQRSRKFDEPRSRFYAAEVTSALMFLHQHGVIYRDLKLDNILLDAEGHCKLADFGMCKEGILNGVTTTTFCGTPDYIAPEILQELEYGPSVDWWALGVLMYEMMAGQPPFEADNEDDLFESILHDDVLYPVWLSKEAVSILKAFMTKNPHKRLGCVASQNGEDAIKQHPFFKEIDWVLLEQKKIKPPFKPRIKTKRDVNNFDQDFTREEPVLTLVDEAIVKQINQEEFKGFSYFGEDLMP
Kind of experiment: Competitive binding affinity to PRKCE (unknown origin) at 10 uM in presence of ATP relative to control.

Chain of Macrophage colony-stimulating factor 1 receptor (Homo sapiens) (P07333 whole entry): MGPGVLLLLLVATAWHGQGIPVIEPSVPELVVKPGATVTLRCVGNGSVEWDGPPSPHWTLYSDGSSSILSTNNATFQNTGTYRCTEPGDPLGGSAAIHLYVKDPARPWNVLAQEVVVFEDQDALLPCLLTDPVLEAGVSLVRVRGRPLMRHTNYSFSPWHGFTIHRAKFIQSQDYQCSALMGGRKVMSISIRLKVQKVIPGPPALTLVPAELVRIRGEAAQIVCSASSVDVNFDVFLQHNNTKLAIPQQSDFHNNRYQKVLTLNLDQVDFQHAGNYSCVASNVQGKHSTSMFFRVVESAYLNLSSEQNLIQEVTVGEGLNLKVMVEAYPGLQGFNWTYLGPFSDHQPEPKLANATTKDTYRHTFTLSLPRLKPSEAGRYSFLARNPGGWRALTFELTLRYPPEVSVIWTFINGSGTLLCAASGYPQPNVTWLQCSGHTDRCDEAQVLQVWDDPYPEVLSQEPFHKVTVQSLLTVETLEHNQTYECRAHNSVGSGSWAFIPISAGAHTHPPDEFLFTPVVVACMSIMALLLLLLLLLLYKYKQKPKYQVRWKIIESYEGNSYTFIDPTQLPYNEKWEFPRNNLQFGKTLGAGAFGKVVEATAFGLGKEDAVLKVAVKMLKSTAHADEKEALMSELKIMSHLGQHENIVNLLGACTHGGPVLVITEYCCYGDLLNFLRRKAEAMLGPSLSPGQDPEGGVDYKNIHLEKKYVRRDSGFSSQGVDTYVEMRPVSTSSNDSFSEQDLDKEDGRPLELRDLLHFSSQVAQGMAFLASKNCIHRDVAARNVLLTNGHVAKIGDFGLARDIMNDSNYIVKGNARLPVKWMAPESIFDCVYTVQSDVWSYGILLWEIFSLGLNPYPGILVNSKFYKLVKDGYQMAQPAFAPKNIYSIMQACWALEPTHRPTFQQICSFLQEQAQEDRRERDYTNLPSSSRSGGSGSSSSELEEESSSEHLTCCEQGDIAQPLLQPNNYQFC

As usually defined, the inhibition is how much of the control response was suppressed. Turning to `O[C@H]1CC[C@H](Nc2nccc(-c3n[nH]c4ccccc34)n2)CC1`, the inhibition in experiment [1] was determined as 97%; in experiment [2] it was 99%.

As to `O[C@H]1CC[C@H](Nc2nccc(-n3ccc4ccccc43)n2)CC1`, the inhibition in experiment [1], in experiment [3], in experiment [4], in experiment [5] and in experiment [6] was less than 50% each time.

On to `O[C@H]1CC[C@H](Nc2nccc(-n3ncc4ccccc43)n2)CC1`, for which the inhibition in experiment [1] is 74%; in experiment [3], less than 50%; in experiment [4] it was less than 50%; in experiment [5], less than 50%; in experiment [6], less than 50%.

Turning to `O[C@H]1CC[C@H](Nc2nccc(-n3nnc4ccccc43)n2)CC1`, the inhibition was less than 50% in experiment [1]; less than 50% in experiment [3]; 66% in experiment [4]; less than 50% in experiment [5]; less than 50% in experiment [6].

As for `O=C([C@H]1CC[C@H](Nc2nccc(-n3nnc4ccccc43)n2)CC1)N1CCOCC1`, in experiment [2], the inhibition was less than 50%.

In the case of `N[C@H]1CC[C@H](Nc2nccc(-n3nnc4ccccc43)n2)CC1`, the inhibition in experiment [2] is 92%.

Values taken from ChEMBL document CHEMBL2424622, “Development of amino-pyrimidine inhibitors of c-Jun N-terminal kinase (JNK): kinase profiling guided optimization of a 1,2,3-benzotriazole lead” (Bioorg Med Chem Lett, 2013).
